Reference: ChEMBL document CHEMBL3098020, “Synthesis and biological evaluation of novel 2-amino-3-aroyl-4-neopentyl-5-substituted thiophene derivatives as allosteric enhancers of the A₁ adenosine receptor” (Bioorg Med Chem, 2014)

Columns and labels:
[1] = target: T1, Adenosine receptor A1 (Homo sapiens) (UniProt P30542); assay: Potentiation of CCPA-induced displacement of [3H]-DPCPX from human adenosine A1 receptor expressed in CHO cell membranes at 10 uM after 90 mins relative to CCPA-treated control
T1 sequence (whole entry): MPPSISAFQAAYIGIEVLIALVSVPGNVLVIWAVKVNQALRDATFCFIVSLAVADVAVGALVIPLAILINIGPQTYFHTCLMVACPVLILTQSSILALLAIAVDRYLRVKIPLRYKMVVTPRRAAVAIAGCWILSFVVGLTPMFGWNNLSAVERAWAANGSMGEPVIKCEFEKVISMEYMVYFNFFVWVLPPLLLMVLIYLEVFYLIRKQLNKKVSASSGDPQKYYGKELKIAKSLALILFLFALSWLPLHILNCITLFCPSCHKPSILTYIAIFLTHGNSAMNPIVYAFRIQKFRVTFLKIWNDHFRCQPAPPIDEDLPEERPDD
Method in brief: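 CCPA (0.01 nM–1 µM) competition against [³H]DPCPX in hA1-CHO membranes, with or without compound at 10 µM. Nonspecific binding defined with 1 µM DPCPX. Ki calculated from IC50 by the Cheng-Prusoff equation; CCPA Ki shift given as fold change; three experiments.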

[2] = target: T1, Adenosine receptor A1 (Homo sapiens); assay: Potentiation of [3H]CCPA binding to human adenosine A1 receptor expressed in CHO cell membranes at 10 uM after 90 mins relative to [3H]CCPA-treated control
[3] = target: T2, Adenosine receptor A3 (Homo sapiens) (UniProt P0DMS8); assay: Displacement of [3H]-MRE-3008-F20 from human adenosine A3 receptor expressed in CHO cell membranes at 10 uM by scintillation counting analysis relative to control
T2 sequence (whole entry): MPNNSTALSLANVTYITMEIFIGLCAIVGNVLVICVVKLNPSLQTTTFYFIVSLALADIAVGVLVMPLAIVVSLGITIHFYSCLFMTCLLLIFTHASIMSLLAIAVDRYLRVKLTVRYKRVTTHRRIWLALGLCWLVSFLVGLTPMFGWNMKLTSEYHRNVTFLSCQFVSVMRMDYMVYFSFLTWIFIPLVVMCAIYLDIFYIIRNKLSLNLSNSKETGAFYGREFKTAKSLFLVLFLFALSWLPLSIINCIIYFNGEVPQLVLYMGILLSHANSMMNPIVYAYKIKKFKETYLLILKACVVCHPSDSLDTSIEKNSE
Method in brief: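 A3-expressing CHO membranes in 50 mM Tris-HCl, 10 mM MgCl₂, 1 mM EDTA pH 7.4 with 2 nM [³H]MRE-3008-F20. Incubated 120 min at 4 °C. Compound 10 µM in 1% DMSO final. Filtration and scintillation counting; percent inhibition of specific binding.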

[4] = target: Adenosine receptor A2a (Homo sapiens) (UniProt P29274); assay: Displacement of [3H]-ZM241385 from human adenosine A2A receptor expressed in CHO cell membranes at 10 uM by scintillation counting analysis relative to control
Sequence of Adenosine receptor A2a (Homo sapiens) (P29274 whole entry): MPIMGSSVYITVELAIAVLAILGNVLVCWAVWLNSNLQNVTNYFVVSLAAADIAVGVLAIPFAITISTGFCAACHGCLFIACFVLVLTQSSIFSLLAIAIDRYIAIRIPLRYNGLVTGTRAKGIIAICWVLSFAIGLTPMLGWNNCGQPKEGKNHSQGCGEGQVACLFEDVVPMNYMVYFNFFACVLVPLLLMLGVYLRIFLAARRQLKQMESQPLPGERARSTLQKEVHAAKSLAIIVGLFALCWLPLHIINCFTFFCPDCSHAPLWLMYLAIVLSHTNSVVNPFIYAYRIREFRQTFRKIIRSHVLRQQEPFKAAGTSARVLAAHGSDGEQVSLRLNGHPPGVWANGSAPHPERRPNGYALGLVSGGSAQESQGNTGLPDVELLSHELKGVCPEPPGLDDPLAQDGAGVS
Method in brief: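 A2A-expressing CHO membranes, pretreated with adenosine deaminase, in 50 mM Tris-HCl, 10 mM MgCl₂ pH 7.4 with 1 nM [³H]ZM 241385. Incubated 60 min at 4 °C. Compound 10 µM in 1% DMSO final. Filtration and scintillation counting; percent inhibition of specific binding.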

[5] = target: T1, Adenosine receptor A1 (Homo sapiens); assay: Displacement of [3H]-DPCPX from human adenosine A1 receptor expressed in CHO cell membranes at 10 uM by scintillation counting analysis relative to control
Method in brief: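 hA1-CHO membranes, pretreated with adenosine deaminase, in 50 mM Tris-HCl pH 7.4 with 1 nM [³H]DPCPX. Incubated 120 min at 25 °C. Compound 10 µM added from 100-fold DMSO stock, 1% DMSO final. Bound ligand collected on glass-fibre filters and counted by scintillation; percent inhibition of specific binding.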

[6] = target: T1, Adenosine receptor A1 (Homo sapiens); assay: Allosteric enhancement of human adenosine A1 receptor expressed in CHO cells assessed as inhibition of forskolin-stimulated cAMP production at 100 nM preincubated for 10 mins followed by forskolin challenge measured after 5 mins by scintillation counting analysis in presence of CCPA relative to control; format: functional, cell-based
Method in brief: (§1)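 hA1-CHO cells (10⁶ cells/mL) in phosphate buffer with adenosine deaminase 1.0 IU/mL and Ro 20-1724 0.5 mM, preincubated 10 min at 37 °C. Compound added for 10 min, alone or at 100 nM with CCPA 1 pM. Forskolin 1 µM added for 5 min, stopped with cold 6% TCA. cAMP measured by [³H]-cAMP competition protein-binding assay; percent inhibition versus control; three experiments.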

[7] = target: T1, Adenosine receptor A1 (Homo sapiens); assay: Allosteric enhancement of human adenosine A1 receptor expressed in CHO cells assessed as inhibition of forskolin-stimulated cAMP production at 10 uM preincubated for 10 mins followed by forskolin challenge measured after 5 mins by scintillation counting analysis relative to control; format: functional, cell-based; method in brief: as §1

fold change (FC) [1] | fold change (FC) [2] | inhibition [3] [%] | inhibition [4] [%] | inhibition [5] [%] | inhibition [6] [%] | inhibition [7] [%] | SMILES
2.8 | 4 | 6 | 1 | 1 | 46 | 42 | CC(C)(C)Cc1c(-c2ccncc2)sc(N)c1C(=O)c1ccc(Cl)cc1
4.1 | 5.6 | 1 | 1 | 1 | 58 | 56 | CC(C)c1ccc(-c2sc(N)c(C(=O)c3ccc(Cl)cc3)c2CC(C)(C)C)cc1
4 | 5.8 | 1 | 1 | 1 | 58 | 57 | CC(C)(C)Cc1c(-c2ccc(Cl)cc2)sc(N)c1C(=O)c1ccc(Cl)cc1
